This is an account of results in PubChem BioAssay.

Test [1] can be described thus: S. cerevisiae growth inhibition in permissive medium (OD615), pilot counter-assay for S. cerevisiae lifespan shortening project, permissive growth control (AID 705). The settings on record: OD615, 24 h, at 10 µM, stronger effect = higher value. The procedure, abridged: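 Test system: Saccharomyces cerevisiae strain carrying genetically modified DeaD replicative-lifespan system; buffer or medium: SC raffinose/galactose permissive medium; dosing: one dose 10 µM, DMSO 0.25% final; times: 24 h exposure, 30 °C; measured by: OD at 615 nm; read-out basis: growth inhibition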

Test [2] is described as follows: S. cerevisiae growth inhibition in restrictive medium, OD615, pilot screen, restrictive growth control, yeast lifespan reduction project (AID 706;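 active = growth inhibition above a set limit, 3 SD over mean compound inhibition, in both replicates, cut at about 43% in these data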;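 note: modified DeaD lifespan yeast strain shifted to restrictive glucose medium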). To be noted: OD615, 48 h, at 10 µM, stronger effect = higher value. The procedure, abridged:
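material = engineered S. cerevisiae DeaD strain | buffer or medium = glucose-based CSMM-D restrictive medium | dosing = one concentration, 10 µM final, 0.25% DMSO | schedule = 4 h pre-growth plus 48 h compound exposure, 30 °C | detection = OD615 absorbance reading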

Test [3] in a line: doxorubicin toxicity protection in MRP-1 cells – H69AR cells, CellTiter-Glo, duplicate, MRP-1 activator project, pilot screen (AID 807;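 active = viability increase at or above a cutoff of the median across tested compounds plus 3 SD, cut at about 8.5% in these data, passing the limit was not always enough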;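 note: compound pretreatment 18-22 h then 72 h combined with doxorubicin; 0% = doxorubicin alone and 100% = vehicle without doxorubicin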). To be noted: H69AR viability with doxorubicin, CellTiter-Glo luminescence; at 10 µM; stronger effect = higher value. (Cellular ATP, detected with luciferase, serves as a proxy for viable cell number.)
Test [4] is described as follows: viability of HCT116 without oncogenic beta-catenin – human colon tumor cells, pilot screen (AID 823;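 active = cell viability at or below a set limit in both duplicate runs, the limit being the all-compound median minus 4 SD, cut at about 23% in these data, passing the limit was not always enough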;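 note: 0% = wells killed by 20 µM Hyamine and 100% = untreated DMSO cell wells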). To be noted: HCT116 beta-catenin knockout viability, CellTiter-Glo, 60 h; at 10 µM; stronger effect = lower value.
Test [5] can be described thus: viability of PTEN-null HCT116 cells – cell-based, HCT116 clonal line, CellTiter-Glo, pilot screen (AID 824;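 active = viability at or below 27.92% in each of two runs, the all-compound median minus 4 SD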;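 note: 0% = 20 µM Hyamine control and 100% = vehicle cell control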). The settings on record: HCT116 PTEN-deleted viability, 60 h, at 10 µM, stronger effect = lower value.
Test [6] in a line: RAM pathway blockade in budding yeast – dse1pr::URA3 reporter, 5-FOA selection, pilot screen (AID 869;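 active = inhibition over a set limit, the all-compound mean plus 3 SD, in both replicate runs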;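 note: 0% = DMSO wells with no growth and 100% = 10 µM 1-NA-PP1 with full growth; RAM network block rescues cells from 5-FOA so hits raise OD615 growth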). The settings on record: S. cerevisiae dse1pr::URA3 5-FOA growth, OD615, 2 d; at 10 µM; stronger effect = higher value; strain carries analog-sensitive mutant Cbk1 kinase.
Test [7] in a line: RAM signaling pathway blockade in yeast – S. cerevisiae, Pdr1DBD-CYC8 efflux-inhibited sensitized strain, primary screen (AID 1298;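 active = RAM network inhibition above 8.4% in each of two replicates, 3 SD over the compound average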;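 note: 0% = DMSO untreated cells without growth and 100% = 10 µM 1-NA-PP1 full growth; higher means more yeast growth rescued from 5-FOA killing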). To be noted: S. cerevisiae cbk1-as DSE1-URA3 strain, 5-FOA growth OD615, 2 d; at 50 µM; stronger effect = higher value.

Values without a mark were called inactive. Inconclusive results are not listed. Activity calls are given as the source filed them.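 Rule for the calls, unless noted: active = growth inhibition above 25% in both replicates, a cutoff set 3 SD above the mean; inconclusive = above 25% in only one replicate; inactive = the rest.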

In general, viability refers to a read-out of living cells in per cent, often relative to untreated cells. Broadly, the inhibition is the drop in the measured response relative to a control, in per cent.

Turning to `CC(CN(C)Cc1ccccc1)OC(=O)C1COc2ccccc2O1` (stereo unspecified), the growth inhibition was -9.66% in test [1] and 6.59% in test [2]. Moreover, the viability increase in test [3] was 0.39%. Moreover, the figures for the viability in test [4] and in test [5] were 101% and 102%, respectively. For the same compound, in test [6], the inhibition is 1.3%. For the same compound, the RAM network inhibition in test [7] is 2.25%.
With `COc1ccc(C2C(C(=O)Nc3ccccn3)=C(C)Nc3ncnn32)c(OC)c1` (stereo unspecified), the growth inhibition was -8.54% in test [1] and -6.24% in test [2]. In addition, in test [3], the viability increase is -1.04%. Besides, the figures for the viability in test [4] and in test [5] were 101% and 92.1%, respectively. Further, in test [6], the inhibition is 2.48%. For the same compound, in test [7], the RAM network inhibition is 7.85%.
For `CCOC(=O)N1CCC(NC(=O)Cn2cc3c(n2)CCCC3)CC1`, the growth inhibition in test [1] is -1.57%; in test [2], -0.65%. For the same compound, the viability increase in test [3] was -3.35%. Moreover, the viability in test [4] was 107%; in test [5], 92.5%. Besides, the inhibition in test [6] is 2.6%. Moreover, the RAM network inhibition in test [7] was 2.81%.
Turning to `N=c1n(CCO)c2ccccc2n1CCOc1ccc(Cl)cc1Cl`, the growth inhibition in test [1] was -0.15%; in test [2], 4.96%. For the same compound, the viability increase in test [3] was -8.35%. Further, the viability in test [4] was 1.5% (active); in test [5] it was 1.54% (active). Moreover, the inhibition in test [6] is 1%. Further, in test [7], the RAM network inhibition is 0.72%.
In the case of `Cc1ccccc1CNc1nc(N)n(-c2ccccc2)n1`, the growth inhibition in test [1] is -0.29%; in test [2] it was 2.71%. Besides, the viability increase in test [3] is -1.74%. Besides, the values for the viability in test [4] and in test [5] were 104% and 98.1%, respectively. In test [6], the inhibition was 0.48%. In test [7], the RAM network inhibition is 4.87%.
On to `Cc1ccc(-c2nc(CS(=O)CC(=O)NCc3ccccc3)c(C)o2)cc1` (stereo unspecified), for which the growth inhibition is 2.69% in test [1] and -1.83% in test [2]. Moreover, in test [3], the viability increase was -2.84%. Also, the viability is 98.2% in test [4] and 89.5% in test [5]. Moreover, the inhibition in test [6] was 0.175%. In addition, the RAM network inhibition in test [7] is 6.78%.
For the compound `COc1ccc(-c2nc(-c3ccc(Br)o3)no2)cc1OC`, the results for the growth inhibition in test [1] and in test [2] were -7.45% and -17.9%, respectively. Also, in test [3], the viability increase is -0.69%. The viability in test [4] was 86.3%; in test [5], 78.6%. Besides, in test [6], the inhibition is 0.88%. The RAM network inhibition in test [7] was 2.25%.
For the compound `Cc1cc2cc(CCNC(=O)c3c(-c4ccccc4Cl)noc3C)c(=O)[nH]c2cc1C`, the growth inhibition in test [1] was -14.1%; in test [2] it was -2.13%. Besides, the viability increase in test [3] is -3.71%. Further, the viability in test [4] was 94.9%; in test [5] it was 94.7%. Moreover, in test [6], the inhibition is 1.85%. For the same compound, in test [7], the RAM network inhibition was 3.43%.
In the case of `COC(=O)c1ccc(NC(=O)CSc2nnc(COc3ccc4c(c3)CCCC4)o2)cc1`, the growth inhibition in test [1] and in test [2] was -2.11% in each case. In addition, the viability increase in test [3] is -3.92%. The viability in test [4] is 97.8%; in test [5], 96.7%. The inhibition in test [6] was 3.43%. In addition, in test [7], the RAM network inhibition was 4.19%.
Take `CCc1cccc(OCC(=O)Nc2ccc(S(=O)(=O)Nc3onc(C)c3C)cc2)c1`: the growth inhibition in test [1] was -13.4%; in test [2] it was 8.17%. Moreover, the viability increase in test [3] was -1.89%. Besides, the viability in test [4] was 98.7%; in test [5], 97%. Further, in test [6], the inhibition was -0.085%. Also, the RAM network inhibition in test [7] is 1.89%.
As to `O=P(O)(CCc1ccncc1)CN1CCCCC1`, the values for the growth inhibition in test [1] and in test [2] were -9.59% and -7.67%, respectively. The viability increase in test [3] is 2.46%. Besides, the viability in test [4] is 97.3%; in test [5], 101%. In test [6], the inhibition is 1.82%. In test [7], the RAM network inhibition was -0.01%.
As to `CC1(C)C(C#N)=C(N)OC2=C1C(=O)CCC2`, the growth inhibition in test [1] was -8.74%; in test [2], -5.87%. Also, the viability increase in test [3] is -0.89%. For the same compound, the viability in test [4] is 96.3%; in test [5], 97.4%. Besides, the inhibition in test [6] is 2.41%. In addition, the RAM network inhibition in test [7] was 1.3%.
Take `COC(=O)C(C)n1cnc2c(nnn2-c2cccc(Cl)c2)c1=O` (stereo unspecified): the growth inhibition is -6.67% in test [1] and 1.2% in test [2]. In addition, in test [3], the viability increase is 2.08%. The viability was 110% in test [4] and 99% in test [5]. The inhibition in test [6] was 0.05%. Further, in test [7], the RAM network inhibition is 6.76%.
On to `CCN(CC)C(=O)c1sc(NC(=O)c2ccoc2C)c(C(=O)OC)c1C`, for which the growth inhibition in test [1] is -5.36%; in test [2] it was 5.77%. Moreover, the viability increase in test [3] is -1.15%. In addition, the results for the viability in test [4] and in test [5] were 83.4% and 90.6%, respectively. Also, the inhibition in test [6] is 1.33%. In test [7], the RAM network inhibition is 7.43%.
Take `Cc1nn(-c2ccccc2)c2c1C(c1ccccc1)C(C#N)=C(N)O2` (stereo unspecified): the growth inhibition is -13.1% in test [1] and -12.2% in test [2]. The viability increase in test [3] was -2.62%. Also, the results for the viability in test [4] and in test [5] were 91.3% and 87.8%, respectively. In addition, the inhibition in test [6] is 2.24%. The RAM network inhibition in test [7] is 10.5%.
For `NC(=O)c1cc(N2C(=O)C3CC=CCC3C2=O)ccc1N1CCCCC1` (stereo unspecified), the growth inhibition in test [1] was -21.2%; in test [2], -3.95%. The viability increase in test [3] was 0.16%. The figures for the viability in test [4] and in test [5] were 93.1% and 92.4%, respectively. Besides, in test [6], the inhibition was 1.98%. Further, the RAM network inhibition in test [7] is 4.2%.
For the compound `COc1ccccc1N=C(C)C1=C(O)CSC1=O`, the growth inhibition in test [1] is -9.17%; in test [2], -5.92%. The viability increase in test [3] was -1.29%. The viability was 99.6% in test [4] and 93.3% in test [5]. Besides, in test [6], the inhibition was -0.17%. The RAM network inhibition in test [7] was 6.89%.
Take `CCCc1nc(SCC(=O)NCc2ccc3c(c2)OCO3)c2c(=O)n(C)c(=O)n(C)c2n1`: the growth inhibition in test [1] is 1.28%; in test [2], 7.41%. For the same compound, the viability increase in test [3] is -6.51%. Further, the viability in test [4] is 61.1%; in test [5], 57.5%. Moreover, the inhibition in test [6] was 2.25%. In test [7], the RAM network inhibition is 5.66%.
